Results collected from several papers.
Protocols differ between the studies behind these lines. pIC50: −log10 of the molar value. Converted amounts (≈) assume the structure as drawn.

With `CC1(C)S[C@@H]2[C@H](NC(=O)[C@H](N)c3ccccc3)C(=O)N2[C@H]1C(=O)O` the MIC90 was 4 µg/mL (Streptococcus pneumoniae; microbial growth; clinical isolate).
The inhibition zone of `COc1cc(C=NNC(=O)CSc2nc3c(C)cccc3c(=O)n2-c2ccccc2)ccc1OS(C)(=O)=O` is reported as 3 mm (Klebsiella pneumoniae; microbial growth, well diffusion; 20 µg/mL).
For `CC(=O)NC[C@H]1CN(c2ccc(N3CCOCC3)c(F)c2)C(=O)O1`, the MIC was 0.5 µg/mL (≈ 1.48 µM) (Streptococcus pneumoniae; microbial growth, agar dilution; ATCC49619).
The inhibition of `Cc1nc(Nc2ncc(C(=O)Nc3c(C)cccc3Cl)s2)cc(N2CC[C@H](O)C2)n1` is reported as 56% (CA46; cell growth or viability, ATP luminescence; 10 µM, 72 h).
The inhibition zone of `CCCS(=O)(=O)Oc1ccc(C=NNC(=O)CSc2nc3c(C)cccc3c(=O)n2-c2ccccc2)cc1` is reported as 3 mm (Klebsiella pneumoniae; microbial growth, well diffusion; 20 µg/mL).
`C=C[C@]1(C)C[C@@H](OC(=O)CS[C@@H]2C[C@H]3CC[C@@H](C2)N3C)[C@]2(C)[C@H](C)CC[C@]3(CCC(=O)[C@H]32)[C@@H](C)[C@@H]1O` gave an MIC90 of 0.0312 µg/mL (Streptococcus pneumoniae; microbial growth; PRSP; clinical isolate).
For `CC1(C)C[C@H]2[C@H]1CC[C@]1(C)CCC[C@@]2(n2cc(C(=O)N3CCNCC3)nn2)C1`, the inhibition was 91.6% (HT-29; cell growth or viability, CCK-8; 10 µM).
For `CC[C@H]1OC(=O)[C@H](C)[C@@H](O[C@H]2C[C@@](C)(OC)[C@@H](O)[C@H](C)O2)[C@H](C)[C@@H](O[C@@H]2O[C@H](C)C[C@H](N(C)C)[C@H]2O)[C@](C)(O)C[C@@H](C)/C(=N\OCOCCOC)[C@H](C)[C@@H](O)[C@]1(C)O`, the MIC90 was 16 µg/mL (Streptococcus pneumoniae; microbial growth; PRSP; clinical isolate).
The pIC50 of `O=c1c2cc(Cl)ccc2nc(-c2ccccc2)n1N=Cc1c(F)cccc1Cl` is reported as 4.33 (LLC-PK1; cell growth or viability, MTT; 72 h).
`CCCS(=O)(=O)Oc1ccc(C=NNC(=O)CSc2nc3c(C)cccc3c(=O)n2-c2ccccc2)cc1OC` has an inhibition zone of 2 mm (Klebsiella pneumoniae; microbial growth, well diffusion; 20 µg/mL).
The inhibition of `CC1(C)C[C@H]2[C@H]1CC[C@]1(C)CCC[C@@]2(n2cc(CN3CCOCC3)nn2)C1` is reported as 45% (HT-29; cell growth or viability, CCK-8; 50 µM).
For `CCS(=O)(=O)Oc1cc(C=NNC(=O)CSc2nc3ccc(Cl)cc3c(=O)n2-c2ccccc2)ccc1OC`, the inhibition zone was 2 mm (Klebsiella pneumoniae; microbial growth, well diffusion; 20 µg/mL).
The MIC90 of `O=c1oc2ccccc2c(Nc2ccccc2)c1I` is reported as 9 µg/mL (Klebsiella pneumoniae; microbial growth, broth dilution).
With `CC1(C)C[C@H]2[C@H]1CC[C@]1(C)CCC[C@@]2(n2cc(C(=O)NC3CCNCC3)nn2)C1` the inhibition was 68.1% (HT-29; cell growth or viability, CCK-8; 10 µM).
For `COc1cc(C=NNC(=O)CSc2nc3ccc(Cl)cc3c(=O)n2-c2ccccc2)ccc1OS(C)(=O)=O`, the inhibition zone was 2 mm (Klebsiella pneumoniae; microbial growth, well diffusion; 20 µg/mL).
`CN[C@H](CC(C)C)C(=O)N[C@H]1C(=O)N[C@@H](CC(N)=O)C(=O)N[C@H]2C(=O)N[C@H]3C(=O)N[C@H](C(=O)N[C@H](C(=O)O)c4cc(O)cc(O)c4-c4cc3ccc4O)[C@H](O)c3ccc(c(Cl)c3)Oc3cc2cc(c3O[C@@H]2O[C@H](CO)[C@@H](O)[C@H](O)[C@H]2O[C@H]2C[C@](C)(N)[C@H](O)[C@H](C)O2)Oc2ccc(cc2Cl)[C@H]1O` has an MIC of 0.5 µg/mL (≈ 0.345 µM) (Streptococcus pneumoniae; microbial growth, agar dilution; ATCC49619).
`CC1(C)C[C@H]2[C@H]1CC[C@]1(C)CCC[C@@]2(NS(=O)(=O)c2cc(Cl)cc(Cl)c2O)C1` has an inhibition of < 50% (HT-29; cell growth or viability, CCK-8; 10 µM).
`CCCS(=O)(=O)Oc1ccc(C=NNC(=O)CSc2nc3ccc(Cl)cc3c(=O)n2-c2ccccc2)cc1` gave an inhibition zone of 3 mm (Klebsiella pneumoniae; microbial growth, well diffusion; 20 µg/mL).
With `COc1ccc(C=Nn2c(-c3ccccc3)nc3ccc(Cl)cc3c2=O)cc1O` the pIC50 was 3.55 (LLC-PK1; cell growth or viability, MTT; 72 h).
`CC1(C)C[C@H]2[C@H]1CC[C@]1(C)CCC[C@@]2(n2cc(C(=O)NCCN)nn2)C1` has an inhibition of 78.3% (HT-29; cell growth or viability, CCK-8; 50 µM).
For `CCCS(=O)(=O)Oc1cc(C=NNC(=O)CSc2nc3c(C)cccc3c(=O)n2-c2ccccc2)ccc1OC`, the inhibition zone was 2 mm (Klebsiella pneumoniae; microbial growth, well diffusion; 20 µg/mL).
`CC1(C)C[C@H]2[C@H]1CC[C@]1(C)CCC[C@@]2(NS(=O)(=O)c2ccc(OC(F)(F)F)cc2)C1` has an inhibition of < 50% (HT-29; cell growth or viability, CCK-8; 10 µM).
`Cc1cccc2c(=O)n(-c3ccccc3)c(SCC(=O)NN=Cc3ccc(OS(C)(=O)=O)cc3)nc12` gave an inhibition zone of 3 mm (Klebsiella pneumoniae; microbial growth, well diffusion; 20 µg/mL).
`CC1(C)C[C@H]2[C@H]1CC[C@]1(C)CCC[C@@]2(n2cc(C(=O)O)nn2)C1` gave an inhibition of 32.3% (HT-29; cell growth or viability, CCK-8; 50 µM).
For `CC1(C)S[C@@H]2[C@H](NC(=O)[C@H](N)c3ccc(O)cc3)C(=O)N2[C@H]1C(=O)O`, the MIC90 was 3 µM (Vibrio vulnificus; microbial growth, broth dilution).
With `CC1(C)C[C@H]2[C@H]1CC[C@]1(C)CCC[C@@]2(NS(=O)(=O)C(C)(C)C)C1` the inhibition was 71.4% (HT-29; cell growth or viability, CCK-8; 50 µM).
For `COc1cccc(C=Nn2c(-c3ccccc3)nc3ccc(Cl)cc3c2=O)c1`, the pIC50 was 3.75 (LLC-PK1; cell growth or viability, MTT; 72 h).
